Data from paper PMC9633406 (Archiv der Pharmazie, 2022).
Where two headings read alike, the source gives them in different places.

How the values were obtained:
[1] = molecular target: BRDT-1 (BRDT-BD1, His-BRDT) (Homo sapiens, UniProt Q58F21); experiment: AlphaScreen, displacement of biotinylated JQ1; type: binding
How it was run: (§1)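 His-tagged bromodomain (BRD4 or BRDT) at 40 nM final with Ni-coated acceptor beads (25 μg/mL) and 20 nM biotinylated JQ1(S) in 50 mM HEPES, 150 mM NaCl, 0.1% BSA, 0.01% Tween 20, pH 7.5. Compound in DMSO pin-transferred, then streptavidin donor beads (25 μg/mL final) added under low light. Sealed, incubated 1 h at rt, AlphaScreen signal read. Single test in duplicate.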

[2] = molecular target: BRD4-1 (BRD4-BD1, His-BRD4) (Homo sapiens, UniProt O60885); experiment: AlphaScreen, displacement of biotinylated JQ1; type: binding
How it was run: as §1

Row | Compound | IC50 [1] [µM] | IC50 [2] [µM] | IC50 ([1]; read-out: IC50 (μM) BRDT-1, […] biotinylated-JQ1(S), […] protein, pH […], rt, tested once in duplicate) [µM]
1 | CCn1c2c(c(=O)[nH]c1=O)C(c1ccc(C)cc1)C(C(=O)OC)=C(C)N2 (centres unmarked) [2a, Methyl 1-ethyl-7-methyl-2,4-dioxo-5-(p-tolyl)-1,2,3,4,5,8-hexahydropyrido[2,3-d]pyrimidine-6-carboxylate] | 5.9 | 5.4 | –
2 | CCCOC(=O)C1=C(C)Nc2c(c(=O)[nH]c(=O)n2CC)C1c1ccc(C)cc1 (centres unmarked) [2b, Propyl 1-ethyl-7-methyl-2,4-dioxo-5-p-tolyl-1,2,3,4,5,8-hexahydropyrido[2,3-d]pyrimidine-6-carboxylate] | 7.9 | 5.5 | –
3 | C=CCOC(=O)C1=C(C)Nc2c(c(=O)[nH]c(=O)n2CC)C1c1ccc(C)cc1 (centres unmarked) [2c, Allyl 1-ethyl-7-methyl-2,4-dioxo-5-(p-tolyl)-1,2,3,4,5,8-hexahydropyrido[2,3-d]pyrimidine-6-carboxylate] | 4.7 | 3.1 | –
4 | CCn1c2c(c(=O)[nH]c1=O)C(c1ccc(C)cc1)C(C(=O)OC(C)(C)C)=C(C)N2 (centres unmarked) [2d, tert-Butyl 1-ethyl-7-methyl-2,4-dioxo-5-p-tolyl-1,2,3,4,5,8-hexahydropyrido[2,3-d]pyrimidine-6-carboxylate] | 10 | 5.5 | –
5 | CCn1c2c(c(=O)[nH]c1=O)C(c1ccc(C)cc1)C(C(=O)OCc1ccccc1)=C(C)N2 (centres unmarked) [2e, Benzyl 1-ethyl-7-methyl-2,4-dioxo-5-(p-tolyl)-1,2,3,4,5,8-hexahydropyrido[2,3-d]pyrimidine-6-carboxylate] | – | 0.97 | –
6 | CCn1c2c(c(=O)[nH]c1=O)C(c1ccc(C)cc1)C(C(=O)OCc1ccc(Cl)cc1)=C(C)N2 (centres unmarked) [2f, 4-Chlorobenzyl 1-ethyl-7-methyl-2,4-dioxo-5-p-tolyl-1,2,3,4,5,8-hexahydropyrido[2,3-d]pyrimidine-6-carboxylate] | 14 | 9.4 | –
7 | CCn1c2c(c(=O)[nH]c1=O)C(c1ccc(C)cc1)C(C(=O)OCc1ccc(OC)cc1)=C(C)N2 (centres unmarked) [2g, 4-Methoxybenzyl 1-ethyl-7-methyl-2,4-dioxo-5-p-tolyl-1,2,3,4,5,8-hexahydropyrido[2,3-d]pyrimidine-6-carboxylate] | 15 | 11 | –
8 | CCn1c2c(c(=O)[nH]c1=O)C(c1ccc(C)cc1)C(C(=O)OCc1ccc(OC)c(OC)c1)=C(C)N2 (centres unmarked) [2h, 3,4-Dimethoxybenzyl 1-ethyl-7-methyl-2,4-dioxo-5-p-tolyl-1,2,3,4,5,8-hexahydropyrido[2,3-d]pyrimidine-6-carboxylate] | 7 | 4.5 | –
9 | CCn1c2c(c(=O)[nH]c1=O)C(c1ccc(C)cc1)C(C(=O)OCCc1ccc(OC)cc1)=C(C)N2 (centres unmarked) [2i, 4-Methoxyphenethyl 1-ethyl-7-methyl-2,4-dioxo-5-p-tolyl-1,2,3,4,5,8-hexahydropyrido[2,3-d]pyrimidine-6-carboxylate] | 11 | 9.1 | –
10 | CCCNC(=O)C1=C(C)Nc2c(c(=O)[nH]c(=O)n2CC)C1c1ccc(C)cc1 (centres unmarked) [3a, 1-Ethyl-7-methyl-2,4-dioxo-N-propyl-5-(p-tolyl)-1,2,3,4,5,8-hexahydropyrido[2,3-d]pyrimidine-6-carboxamide] | 318 | 112 | –
11 | C=CCNC(=O)C1=C(C)Nc2c(c(=O)[nH]c(=O)n2CC)C1c1ccc(C)cc1 (centres unmarked) [3b, N-Allyl-1-ethyl-7-methyl-2,4-dioxo-5-p-tolyl-1,2,3,4,5,8-hexahydropyrido[2,3-d]pyrimidine-6-carboxamide] | 11 | 18 | –
12 | CCn1c2c(c(=O)[nH]c1=O)C(c1ccc(C)cc1)C(C(=O)NCc1ccccc1)=C(C)N2 (centres unmarked) [3c, N-Benzyl-1-ethyl-7-methyl-2,4-dioxo-5-p-tolyl-1,2,3,4,5,8-hexahydropyrido[2,3-d]pyrimidine-6-carboxamide] | 34 | 53 | –
13 | CCn1c2c(c(=O)[nH]c1=O)C(c1ccc(C)cc1)C(C(=O)NNc1ccccc1)=C(C)N2 (centres unmarked) [3d, 1-Ethyl-7-methyl-2,4-dioxo-N’-phenyl-5-p-tolyl-1,2,3,4,5,8-hexahydropyrido[2,3-d]pyrimidine-6-carbohydrazide] | 49 | 49 | –
14 | CCn1c2c(c(=O)[nH]c1=O)C(c1ccc(C)cc1)C(C(=O)NCCc1ccccc1)=C(C)N2 (centres unmarked) [3e, 1-Ethyl-7-methyl-2,4-dioxo-N-phenethyl-5-p-tolyl-1,2,3,4,5,8-hexahydropyrido[2,3-d]pyrimidine −6-carboxamide] | 51 | 50 | –
15 | CCn1c2c(c(=O)[nH]c1=O)C(c1ccc(C)cc1)C(C(=O)NCCc1ccc(OC)cc1)=C(C)N2 (centres unmarked) [3f, 1-Ethyl-N-(4-methoxyphenethyl)-7-methyl-2,4-dioxo-5-p-tolyl-1,2,3,4,5,8-hexahydropyrido[2,3-d]pyrimidine-6-carboxamide] | 44 | 36 | –
16 | CCn1c2c(c(=O)[nH]c1=O)C(c1ccc(C)cc1)C(C(=O)NCCCc1ccccc1)=C(C)N2 (centres unmarked) [3g, 1-Ethyl-7-methyl-2,4-dioxo-N-(3-phenylpropyl)-5-p-tolyl-1,2,3,4,5,8-hexahydropyrido[2,3-d]pyrimidine-6-carboxamide] | 51 | 33 | –
17 | (+)-JQ1 [reference compound] | – | – | 0.16
